# Compound activity (PubChem)
# VLA-4 inh: inhibition in human VLA-4 binding assay, primary screen, VLA-4 allosteric modulator project, MLPCN library, flow cytometry, VLA-4 expressing cells | inhibition, % (about 7 µM as worked out from the volumes in the protocol) | Integrin alpha-4 (Homo sapiens), P13612 | 330,000 compounds, 0.2% hits | ligand binding flow cytometry; in the data active means inhibition above about 50%
# NR2E3 ag-1: inhibitors of NR2E3-RetCOR corepressor binding, primary screen, NR2E3 agonist project, biochemical, TR-FRET, GST-NR2E3, biotin-RetCOR; inhibition of corepressor binding, % at 4.78 µM; 1536-well; Photoreceptor-specific nuclear receptor (Homo sapiens), Q9Y5X4; AID 2300, 2010; 320,000 compounds, 0.12% hits;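 active means percent inhibition above the cutoff of mean plus 3 SD of all tested compounds, set per screening campaign, cut at about 20% in these data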;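 further: 0% = DMSO wells and 100% = biotin wells as full block of FRET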
#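 Test system – NR2E3–RetCOR corepressor complex · Quantity – NR2E3 fusion 1.35 nM · Buffer or medium – Tris pH 7.5 · Incubation – Compound–protein incubation for 5 h at 4 °C · Technique – TR-FRET, Eu(K)-anti-GST donor, streptavidin-D2 acceptor, ex 340, em 617/671 nm · Evaluation – percent inhibition of 671/617 nm emission ratio versus biotin and DMSO controls · Plate – 1536-well format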
# PG9 Ab binder: binders of HIV-1 gp120 antibody PG9, primary screen, biochemical, TR-FRET | HIV-1 gp120 / PG9 antibody interaction | TR-FRET gp120-PG9 antibody binding | inhibition, % at 6.7 µM | 360,000 compounds, 0.43% hits; in the data active means inhibition above about 8.5%
# NR2E3 ag-2: NR2E3 agonists in two-hybrid cells, primary screen, cell-based, luminescence, CHO-S, Gal4-NCOR/VP16-NR2E3. Photoreceptor-specific nuclear receptor (Homo sapiens), Q9Y5X4. luciferase. inhibition of corepressor binding, % at 3.98 µM. 360,000 compounds, 0.35% hits;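 active means inhibition above the mean of all tested compounds plus 3 SD, cut at about 70% in these data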;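 further: 0% = DMSO with NR2E3 transfected cells and 100% = cells lacking NR2E3 construct; higher means lower luciferase signal from less NR2E3 corepressor binding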
# NR1D1 modulator: modulators of Rev-erb alpha DNA binding, primary screen, biochemical, FITC-DNA, fluorescence polarization, uHTS | Nuclear receptor subfamily 1 group D member 1 (Homo sapiens), P20393 | Rev-erbα–FITC-DNA binding, 90 min | activity, % at 10 µM | 370,000 compounds, 0.79% hits | AID 1259318, 2017;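 active means activity above about 14%, limit read from the data; passing the limit was not always enough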;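 further: 0% = DMSO wells with 35 nM protein and 100% = DMSO wells with 750 nM protein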
# Target sequence (P20393 whole entry, looked up): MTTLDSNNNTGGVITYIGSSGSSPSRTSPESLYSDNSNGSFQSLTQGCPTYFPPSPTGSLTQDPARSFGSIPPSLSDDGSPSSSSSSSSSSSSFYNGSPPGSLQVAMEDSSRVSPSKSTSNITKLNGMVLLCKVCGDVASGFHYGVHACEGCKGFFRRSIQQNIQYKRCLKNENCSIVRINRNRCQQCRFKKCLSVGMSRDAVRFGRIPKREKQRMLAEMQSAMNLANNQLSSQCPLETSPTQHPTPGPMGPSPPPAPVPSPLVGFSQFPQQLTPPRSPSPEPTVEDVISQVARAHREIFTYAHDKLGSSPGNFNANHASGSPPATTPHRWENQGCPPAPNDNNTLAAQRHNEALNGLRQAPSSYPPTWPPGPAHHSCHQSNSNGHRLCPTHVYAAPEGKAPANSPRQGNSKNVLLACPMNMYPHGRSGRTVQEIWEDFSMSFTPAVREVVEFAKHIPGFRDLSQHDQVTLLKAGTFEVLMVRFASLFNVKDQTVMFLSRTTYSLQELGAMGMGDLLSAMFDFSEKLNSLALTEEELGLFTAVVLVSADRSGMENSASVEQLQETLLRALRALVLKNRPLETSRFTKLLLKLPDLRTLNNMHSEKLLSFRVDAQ
# NR1D1 mod conf: modulators of Rev-erb alpha DNA binding, confirmation, biochemical, FITC-DNA, fluorescence polarization, single point; shares compounds with NR1D1 modulator; 90 min; activation, % at 25 µM; 3,000 compounds, 61% hits;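 active means activation at or above a set limit, or at least 3 SD above the negative control mean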;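 further: 0% = 35 nM protein with DMSO and 100% = 750 nM protein high control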
# RORg DNA counter: modulation of RORgamma DNA binding, dose response, counter-screen for Rev-erb alpha modulator project, biochemical, fluorescence polarization, FITC-DNA | shares compounds with NR1D1 modulator | 910 compounds, 8% hits | purified RORgamma protein-FITC-DNA binding | IC50, µM | AID 1259320, 2017;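 active means Compounds whose fitted half-maximal concentration for disrupting protein-DNA binding is below 10 micromolar; the record names Rev-erb in its text, so the target is in doubt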
# * marks the source's active call; other numbers are inactive results; i = inactive; · = not tested or not shown; ! = not confirmed by another sample. Hits are enriched below; roughly 1.6% of the tested compounds scored in any of these assays.
SMILES,VLA-4 inh,NR2E3 ag-1,PG9 Ab binder,NR2E3 ag-2,NR1D1 modulator,NR1D1 mod conf,others
CCCSc1nc(SCC(=O)NCc2ccccc2)c2c3c(sc2n1)COC(C)(C)C3,12.6,0.1,-0.3,-13.8,45.3*,14.7,
O=C(c1ccc(F)cc1F)N1CCC(Oc2cccnc2)CC1,·,·,·,·,-4.1,·,
COc1ccc(OC)c(NC(=O)c2sc3nc(Cc4ccccc4)cc(C(F)(F)F)c3c2N)c1,-0.4,1.4,-1.3,-12.2,82.5*,29.3*,
CCOc1ccc(S(=O)(=O)Nc2nc3ccccc3nc2Cl)cc1,28.4,3.4,3.6,4.7,-2.0,·,
CCCc1nc(SCC(=O)NC2CC2)c2c(C)c(C)sc2n1,-9.5,3.3,-1.2,-6.8,21.6*,7.7,
O=C(OCCN1CCN(C2CN(Cc3cn(Cc4ccccc4Cl)nn3)S(=O)(=O)C2)CC1)c1cc2ccccc2o1 (stereo not drawn),·,·,·,·,4.7,·,
COc1ccc(Cn2c(C)nc3c(c(=O)c4ccccc4n3C)c2=O)cc1,-1.4,-5.0,-1.6,-19.8,4.5,·,
CCCn1c(NC(=O)c2ccc(F)cc2)nc2ccccc21,7.3,1.6,2.6,-14.8,25.8*,-0.1,
CCCCCCNC(=O)OC12CN(C(=O)OC(C)C)N(C(=O)OC(C)C)CC1(O)CN(S(=O)(=O)c1ccc(C)cc1)C2 (stereo not drawn),·,·,-0.2,26.0,15.0*,-0.5,
CCN(CC)S(=O)(=O)c1ccc(C(=O)OCCN2C(=O)c3cccc4c(N5CCOCC5)ccc(c34)C2=O)cc1,-26.6,-2.3,1.1,0.7,278.0*,217.2*,RORg DNA counter=>40
COc1ccc2oc(=O)c(C(=O)NCc3ccccc3)cc2c1,24.0,2.6,0.0,-16.3,14.0,·,
COc1cc(OC)cc(C(=O)Nc2nc3ccc(S(C)(=O)=O)cc3s2)c1,-3.7,0.2,2.2,-51.8,33.1*,21.3*,
O=C(O)CN1C(=O)/C(=C/C=C/c2ccccc2)SC1=S,3.5,2.8,-2.9,-19.8,0.6,·,
Cc1cc(C(=O)COC(=O)c2cc(O)c3ccccc3c2O)c(C)n1CC1CCCO1 (stereo not drawn),·,·,·,21.2,·,·,
Fc1ccc(-c2nc3ccc(Br)cn3c2Cc2cccc(Cl)c2)cc1,·,·,5.1,-21.5,28.0*,14.0*,
CCOC(=O)c1nn(-c2ccc(C)cc2)c(=O)cc1OCC(=O)Nc1cccc(OC)c1,0.8,-2.2,1.6,-33.1,-9.7,·,
COCCN1C(=O)/C(=C/c2ccc(N3CCCC3)cc2C)SC1=S,i,0.1,1.1,-36.6,25.4*,39.1*,RORg DNA counter=>40
CCN(CC)c1ccc(/C=C/c2cccc[n+]2C)c(OC)c1,·,-8.7,-28.0,0.3,52.6*,55.7*,RORg DNA counter=>40
CCN(c1ccccc1C)S(=O)(=O)c1cc2c3c(c1)CCC(=O)N3CCC2,-0.4,2.4,-1.6,-18.6,27.6*,41.2*,RORg DNA counter=>40
COc1ccccc1N=C1NC(=O)/C(=C/c2ccc(N(C)C)cc2)S1,-67.3,-0.2,-3.5,-84.2,25.2*,12.9,
Nc1nc(-c2ccccc2)c(N=Nc2ccccc2Cl)s1,9.6,0.1,-1.5,-17.5,29.8*,26.8*,
Cc1cc(OCC(=O)OCC(=O)NC2CCS(=O)(=O)C2)ccc1Cl (stereo not drawn),·,·,-0.1,6.5,-7.1,·,
O=C(COc1ccc2ccccc2c1)NNC(=O)Cc1ccccc1,-9.0,-104.4,-28.5,-19.6,35.3*,28.8*,
O=C(Nc1cccnc1Cl)c1cc(-c2ccc(Br)cc2)on1,0.6,2.3,2.8,7.4,23.4*,-4.2,
COC(=O)[C@]12C[C@H](CC(=O)NCCc3ccccc3OC)C(=O)N(Cc3ccco3)C1=C[C@H](C(C)(C)C)O[C@@H]2C,·,·,·,·,-2.4,·,
SMILES,VLA-4 inh,NR2E3 ag-1,PG9 Ab binder,NR2E3 ag-2,NR1D1 modulator,NR1D1 mod conf,others
O=c1c2cc(Br)ccc2[nH]c(=S)n1Cc1ccccc1,1.2,-3.2,1.9,-71.8,39.0*,17.9*,
COc1cccc(C(=O)Nc2cc(NC(=O)c3cccs3)ccc2C)c1OC,0.5,-0.7,4.1,-21.2,1.2,·,
CCOC(=O)c1c(NC(=O)CSc2nc3ccccc3s2)sc(C(C)=O)c1C,3.3,4.0,-1.0,18.9,25.3*,42.7*,RORg DNA counter=>40
CCSc1nnc(NC(=O)CSc2nc3c(cc2C#N)CCCC3)s1,10.5,-0.6,0.1,-99.8,34.3*,18.6*,
O=C(Nc1nc(-c2ccc3c(c2)Cc2ccccc2-3)cs1)c1ccccc1,7.9,1.9,-2.6,-39.5,50.0*,14.0,
COc1ccc2cc(C(=O)NC3CCCCC3)c(=O)oc2c1,·,·,-2.0,-15.1,41.9*,18.8*,
CCCCNc1nc2c(-c3ccccc3)nnn2c2ccccc12,-3.4,-0.1,0.1,-4.9,50.2*,22.1*,
Cc1ccc(NC(=O)Nc2ccc(F)c(Cl)c2)cc1,3.9,5.9,-0.9,-79.8,2.4,·,
O=C(C1CCCCC1)N1C[C@H](O)[C@@H](n2cc(-c3ccc(F)cc3)nn2)C[C@@H]1c1ccccc1,·,·,-2.4,2.1,-0.1,·,
O=C(CSc1nc(C2CCCCC2)nc2ccccc12)NCc1ccc2c(c1)OCO2,0.1,4.9,0.2,-5.8,19.6*,15.9,
CC(=O)N(C(C)=O)N1C(=O)c2cccc3c(N4CCOCC4)ccc(c23)C1=O,-129.1,-4.7,-5.5,1.4,17.3*,17.5,
Cc1onc(-c2ccccc2Cl)c1C(=O)Nc1ccc(F)c(F)c1,9.1,2.4,1.2,8.2,1.0,·,
Cc1cc2c(c(SCC(=O)NCc3ccccc3Cl)n1)C(=O)OC2,5.6,-6.6,1.4,-15.0,2.1,·,
CC(C)c1nc2sc3c(NCc4ccccc4)ncnc3c2c2c1COC(C)(C)C2,3.0,-0.7,-0.5,19.5,23.8*,9.6,
CC(C)OCCCNc1nc2c(-c3ccccc3)nnn2c2ccccc12,6.0,6.0,·,·,·,·,
CCn1c(=O)cc(OCC(=O)Nc2ccc(C)cn2)c2ccccc21,-1.9,-4.0,0.5,5.2,0.5,·,
